From ChEMBL document CHEMBL1155469, “Peptide nucleic acids conjugated to short basic peptides show improved pharmacokinetics and antisense activity in adipose tissue” (J Med Chem, 2010)
The source made the active and inactive calls. No cut-off for these calls is given here.

How the values were obtained:
BCL1 = experiment: Inhibition of PTEN expression in mouse BCL1 cells after 62 hrs by Western blotting; type: functional, cell-based; details: BCL1, 62 h
Procedure, shortened: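 BCL1 cells were grown in DMEM with 10% FBS at 37 °C, 5% CO2. Compound was delivered to 2×10^6 cells by electroporation (200 V, 1000 uF, 13 ohms), and cells were harvested 62 h later. Western blot of RIPA lysates used rabbit anti-PTEN and anti-CD40 (1:1000) with HRP secondary and ECL detection. PTEN was normalized to CD40. n=3, mean ± SD.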

Mus musculus [1] = experiment: Inhibition of PTEN expression in Balb/C mouse white adipose tissue assessed as upregulation of isoform lacking exon at 25 mg/kg, ip administered thrice a week for 2 weeks measured 48 hrs after last dose […]; type: functional, organism-based; design: dose 25 mg/kg
Mus musculus [2] = experiment: Inhibition of PTEN expression in Balb/C mouse white adipose tissue assessed as reduction of full length transcript at 25 mg/kg, ip administered thrice a week for 2 weeks measured 48 hrs after last dose […]; type: functional, organism-based; design: dose 25 mg/kg
Mus musculus [3] = experiment: Toxicity in Balb/C mouse assessed as change in serum bilirubin levels at 25 mg/kg, ip administered thrice a week for 2 weeks measured 48 hrs after last dose; type: organism-based; design: dose 25 mg/kg, route intraperitoneal; details: in vivo
Procedure, shortened: (§1)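 Male Balb/c mice, 6–8 wk, n=4/group, received compound i.p. in PBS (10 ul/g) 3x/wk for 2 wk. Body weight was monitored throughout. At 48 h after the last dose, mice were anesthetized with isoflurane and bled by cardiac puncture. Serum AST, ALT, BUN, bilirubin, glucose and triglycerides were compared with the saline group. ALT rise below 2x normal was counted as absent.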

Mus musculus [4] = experiment: Toxicity in Balb/C mouse assessed as change in serum ALT levels at 25 mg/kg, ip administered thrice a week for 2 weeks measured 48 hrs after last dose; type: organism-based; design: dose 25 mg/kg, route intraperitoneal; details: in vivo; procedure, shortened: as §1
Mus musculus [5] = experiment: Toxicity in Balb/C mouse assessed as change in body weight at 25 mg/kg, ip administered thrice a week for 2 weeks measured 48 hrs after last dose; type: organism-based; design: dose 25 mg/kg, route intraperitoneal; details: in vivo; procedure, shortened: as §1
Mus musculus [6] = experiment: Inhibition of PTEN expression in Balb/C mouse kidney at 25 mg/kg, ip administered thrice a week for 2 weeks measured 48 hrs after last dose by Western blot analysis; type: functional, organism-based; design: dose 25 mg/kg
Procedure, shortened: (§2)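 Male Balb/c mice, 6–8 wk, n=4/group, dosed i.p. in PBS 3x/wk for 2 wk and killed 48 h after the last dose. Tissue was homogenized in RIPA buffer with protease inhibitors, and protein was measured by Lowry assay. Lysates were run on 10% PAGE and blotted to PVDF. Blots were probed with rabbit anti-PTEN (1:1000) and HRP anti-rabbit (1:2500), with ECL detection.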

Mus musculus [7] = experiment: Toxicity in Balb/C mouse assessed as change in serum glucose levels at 25 mg/kg, ip administered thrice a week for 2 weeks measured 48 hrs after last dose; type: organism-based; design: dose 25 mg/kg, route intraperitoneal; details: in vivo; procedure, shortened: as §1
Mus musculus [8] = experiment: Toxicity in Balb/C mouse assessed as change in serum AST levels at 25 mg/kg, ip administered thrice a week for 2 weeks measured 48 hrs after last dose; type: organism-based; design: dose 25 mg/kg, route intraperitoneal; details: in vivo; procedure, shortened: as §1
Mus musculus [9] = experiment: Toxicity in Balb/C mouse assessed as change in serum triglyceride levels at 25 mg/kg, ip administered thrice a week for 2 weeks measured 48 hrs after last dose; type: organism-based; design: dose 25 mg/kg, route intraperitoneal; details: in vivo; procedure, shortened: as §1
Mus musculus [10] = experiment: Toxicity in Balb/C mouse assessed as change in blood urea nitrogen levels at 25 mg/kg, ip administered thrice a week for 2 weeks measured 48 hrs after last dose; type: organism-based; design: dose 25 mg/kg, route intraperitoneal; details: in vivo; procedure, shortened: as §1
Mus musculus [11] = experiment: Inhibition of PTEN expression in Balb/C mouse liver at 25 mg/kg, ip administered thrice a week for 2 weeks measured 48 hrs after last dose by Western blot analysis; type: functional, organism-based; design: dose 25 mg/kg; procedure, shortened: as §2

- IC50 (BCL1): 3.2 µM
Structure (SMILES): COCCO[C@@H]1[C@H](OP(=O)(S)OC[C@H]2O[C@@H](n3cc(C)c(=O)[nH]c3=O)C[C@@H]2OP(=O)(S)OC[C@H]2O[C@@H](n3cnc4c(=O)[nH]c(N)nc43)[C@H](OCCOC)[C@@H]2OP(=O)(S)OC[C@H]2O[C@@H](n3ccc(N)nc3=O)[C@H](OCCOC)[C@@H]2OP(=O)(S)OC[C@H]2O[C@@H](n3cc(C)c(=O)[nH]c3=O)C[C@@H]2OP(=O)(S)OC[C@H]2O[C@@H](n3cnc4c(N)ncnc43)[C@H](O)[C@@H]2OP(=O)(S)OC[C@H]2O[C@@H](n3cnc4c(=O)[nH]c(N)nc43)[C@H](O)[C@@H]2OP(=O)(S)OC[C@H]2O[C@@H](n3ccc(N)nc3=O)[C@H](O)[C@@H]2OP(=O)(S)OC[C@H]2O[C@@H](n3ccc(N)nc3=O)[C@H](O)[C@@H]2OP(=O)(S)OC[C@H]2O[C@@H](n3cc(C)c(=O)[nH]c3=O)C[C@@H]2OP(=O)(S)OC[C@H]2O[C@@H](n3ccc(N)nc3=O)[C@H](O)[C@@H]2OP(=O)(S)OC[C@H]2O[C@@H](n3cc(C)c(=O)[nH]c3=O)C[C@@H]2OP(=O)(S)OC[C@H]2O[C@@H](n3cnc4c(=O)[nH]c(N)nc43)[C@H](O)[C@@H]2OP(=O)(S)OC[C@H]2O[C@@H](n3cnc4c(=O)[nH]c(N)nc43)[C@H](O)[C@@H]2OP(=O)(S)OC[C@H]2O[C@@H](n3cnc4c(N)ncnc43)[C@H](O)[C@@H]2OP(=O)(S)OC[C@H]2O[C@@H](n3cc(C)c(=O)[nH]c3=O)C[C@@H]2OP(=O)(S)OC[C@H]2O[C@@H](n3cc(C)c(=O)[nH]c3=O)C[C@@H]2OP(=O)(S)OC[C@H]2O[C@@H](n3cc(C)c(=O)[nH]c3=O)C[C@@H]2OP(=O)(S)OC[C@H]2O[C@@H](n3cnc4c(=O)[nH]c(N)nc43)[C@H](OCCOC)[C@@H]2OP(=O)(S)OC[C@H]2O[C@@H](n3cnc4c(N)ncnc43)[C@H](OCCOC)[C@@H]2O)[C@@H](CO)O[C@H]1n1ccc(N)nc1=O (some centres not stated)
- Activity (Mus musculus [1]): Active
- Activity (Mus musculus [2]): Active
- Activity (Mus musculus [3]): Non-toxic
- Activity (Mus musculus [4]): Non-toxic
- Activity (Mus musculus [5]): Non-toxic
- inhibition (Mus musculus [6]): inactive
- Activity (Mus musculus [7]): Non-toxic
- Activity (Mus musculus [8]): Non-toxic
- Activity (Mus musculus [9]): Non-toxic
- Activity (Mus musculus [10]): Non-toxic
- Activity (Mus musculus [11]): Active
